For assay [1], the system named is K562. In words: Induction of cell cycle arrest in human K562 cells assessed as accumulation at G1 phase at 2.20 uM after 72 hrs by propidium iodide staining based flow cytometry (reference value: 56.13%). The assay is classed as functional. The method, boiled down: (§1)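 For cell cycle, K562 cells were treated 72 h at 0, 0.55, 1.10 or 2.20 μM, with a solvent control. Cells were stained with PI and G1, S and G2/M fractions determined by flow cytometry.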
A general note: A flow cytometer gives signals particle by particle.

Assay [2] concerns K562. In words: Induction of cell cycle arrest in human K562 cells assessed as accumulation at G2/M phase at 2.20 uM after 72 hrs by propidium iodide staining based flow cytometry (reference value: 8.19%). Format: functional. The method, boiled down:
as §1

Assay [3] relates to K562. The assay can be described thus: Induction of morphological changes in human K562 cells assessed as nuclear rupture at 0.55 to 2.20 uM after 48 hrs by Hoechst 33258 staining based fluorescence microscopic analysis. Format: functional, cell-based. The method, boiled down:
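After 48 h exposure at 0, 0.55, 1.10 or 2.20 μM, K562 cells were stained with Hoechst 33258. Nuclear morphology, including chromatin aggregation and nuclear rupture, was examined by fluorescence microscopy.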

In assay [4] the test system is K562. The assay can be described thus: Induction of apoptosis in human K562 cells assessed as early apoptotic cells at 0.55 uM after 48 hrs by annexin V-FITC/propidium iodide staining based flow cytometry (reference value: 2.23%). The assay is classed as functional.
Assay [5] relates to K562. The assay can be described thus: Induction of apoptosis in human K562 cells assessed as necrotic cells at 0.55 uM after 48 hrs by annexin V-FITC/propidium iodide staining based flow cytometry (reference value: 0.78%). Format: functional.
In assay [6] the test system is K562. In words: Induction of apoptosis in human K562 cells assessed as late apoptotic cells at 1.10 uM after 48 hrs by annexin V-FITC/propidium iodide staining based flow cytometry (reference value: 0.73%). Format: functional.
Assay [7] concerns K562. The assay can be described thus: Induction of apoptosis in human K562 cells assessed as necrotic cells at 1.10 uM after 48 hrs by annexin V-FITC/propidium iodide staining based flow cytometry (reference value: 0.78%). Format: functional.
For assay [8], the system named is K562. In words: Induction of apoptosis in human K562 cells assessed as early apoptotic cells at 2.20 uM after 48 hrs by annexin V-FITC/propidium iodide staining based flow cytometry (reference value: 2.23%). The assay is classed as functional.
Assay [9] relates to K562. The assay can be described thus: Induction of mitochondrial membrane potential loss in human K562 cells assessed as cell population with intact mitochondrial membrane potential at 0.55 uM after 48 hrs by JC1 staining-based flow cytometry analysis (reference value: 92.94%). Format: functional.
Assay [10] has as its system K562. The assay can be described thus: Induction of mitochondrial membrane potential loss in human K562 cells assessed as cell population with mitochondrial membrane potential collapse at 1.10 uM after 48 hrs by JC1 staining-based flow cytometry analysis (reference value: 7.04%). The assay is classed as functional.
The subject of assay [11] is K562. The assay can be described thus: Induction of apoptosis in human K562 cells assessed as increase in Bad protein expression after 24 hrs by chemiluminescence based protein array analysis. The assay is classed as functional, cell-based. In short, it runs like this: (§2)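 K562 cells were treated for 24 h, then proteins were extracted and run on a human apoptosis protein array. Chemiluminescent signals were detected with a digital imaging system.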

The test system of assay [12] is K562. The assay can be described thus: Induction of apoptosis in human K562 cells assessed as reduction in claspin level after 24 hrs by chemiluminescence based protein array analysis. The assay is classed as functional, cell-based. In short, it runs like this: as §2

Calls of active or inactive are those of the source. The rule behind the calls is not given here.

For `CN1Cc2c(ccc3c2OCO3)[C@H]2[C@@H](OC(=O)CCCC(=O)OCC#CCOc3no[n+]([O-])c3S(=O)(=O)c3ccccc3)Cc3cc4c(cc3[C@H]21)OCO4`, the Activity in assay [1] was 32.41%; in assay [2], 7.87%; in assay [4] it was 6.49%; in [5], 1.69%; in assay [6], 2.39%; in [7], 0.66%. Moreover, the Activity in assay [8] was found to be 24.84%; in assay [9] it was 80.71%; in assay [10], 28.66%. In addition, the result in assay [3], in assay [11] and in assay [12] was Active.

The values are drawn from ChEMBL document CHEMBL4610039, “Design, synthesis and apoptosis-related antiproliferative activities of chelidonine derivatives” (Bioorg Med Chem Lett, 2020).
